Reference: ChEMBL document CHEMBL1124839, “5-Hydroxytryptamine (5-HT3) receptor antagonists. 3. Ortho-substituted phenylureas” (J Med Chem, 1990)

Target: Serotonin 3 (5-HT3) receptor (Rattus norvegicus) (UniProt P35563+Q9JJ16)
Assay: In vivo 5-hydroxytryptamine 3 receptor (5-HT 3 receptor) antagonistic activity expressed as ability to inhibit Bezold-Jarich reflex evoked by 5-HT in rats
Assay type: functional, organism-based
Procedure, shortened: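 Male rats (260-290 g) anesthetized with urethane (1.25 g/kg ip), with blood pressure and heart rate recorded. A submaximal 5-HT dose (6 µg/kg iv) was given repeatedly, and the heart-rate change was quantified. Compound was given iv before 5-HT. ID50 is the dose reducing the 5-HT-evoked response to 50% of the control response.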

Row | ID50 | Structure (SMILES)
1 | 7.5 µg/kg | COc1ccccc1NC(=O)NC1CC2CCCC(C1)N2C (stereo in doubt; 6c)
2 | > 10 µg/kg | COc1ccc(O)cc1NC(=O)NC1CC2CCC(C1)N2C (configuration not stated)
3 | > 10 µg/kg | COc1ccc(OC)c(NC(=O)NC2CC3CCC(C2)N3C)c1 (configuration not stated)
4 | > 10 µg/kg | COc1ccc(C)cc1NC(=O)NC1CC2CCC(C1)N2C (configuration not stated)
5 | > 10 µg/kg | COc1ccc(NC(=O)NC2CC3CCC(C2)N3C)c(OC)c1 (configuration not stated)
6 | 2.5 µg/kg | COc1ccccc1NC(=O)NC1CC2CCC(C1)N2C (configuration not stated)
7 | > 100 µg/kg | COc1ccccc1NC(=O)NC1CC2CCCC(C1)N2C (stereo in doubt; 11c)
8 | > 10 µg/kg | COc1cc(F)ccc1NC(=O)NC1CC2CCC(C1)N2C (configuration not stated)
9 | > 10 µg/kg | COc1ccc([N+](=O)[O-])cc1NC(=O)NC1CC2CCC(C1)N2C (configuration not stated)
10 | 7 µg/kg | COc1ccc(F)cc1NC(=O)NC1CC2CCC(C1)N2C (configuration not stated)

Further lines, the compound ahead of its results:

Row | Structure (SMILES) | ID50
11 | CC(C)Oc1ccccc1NC(=O)NC1CC2CCC(C1)N2C (configuration not stated) | 4.2 µg/kg
12 | CCCCOc1ccccc1NC(=O)NC1CC2CCC(C1)N2C (configuration not stated) | 8.3 µg/kg
13 | CCC(C)Oc1ccccc1NC(=O)NC1CC2CCC(C1)N2C (configuration not stated) | 2.7 µg/kg
14 | CN1C2CCC1CC(NC(=O)Nc1ccccc1OC(C)(C)C)C2 (configuration not stated) | > 10 µg/kg
15 | CSc1ccccc1NC(=O)NC1CC2CCC(C1)N2C (configuration not stated) | 12.7 µg/kg
16 | COCc1ccccc1NC(=O)NC1CC2CCC(C1)N2C (configuration not stated) | 13.4 µg/kg
17 | CN1C2CCC1CC(NC(=O)Nc1ccccc1O)C2 (configuration not stated) | 11.6 µg/kg
18 | CN(C)C(=O)c1ccccc1NC(=O)NC1CC2CCC(C1)N2C (configuration not stated) | > 10 µg/kg
19 | CCOc1ccccc1NC(=O)NC1CC2CCC(C1)N2C (configuration not stated) | 3.1 µg/kg
20 | CCCOc1ccccc1NC(=O)NC1CC2CCC(C1)N2C (configuration not stated) | 9.8 µg/kg
21 | CN1C2CCC1CC(NC(=O)Nc1ccccc1OCc1ccccc1)C2 (configuration not stated) | 5.2 µg/kg
22 | CCOC(=O)c1ccccc1NC(=O)NC1CC2CCC(C1)N2C (configuration not stated) | 5.2 µg/kg
23 | CN1C2CCC1CC(NC(=O)Nc1ccccc1Oc1ccccc1)C2 (configuration not stated) | 5.4 µg/kg
24 | CN1C2CCC1CC(NC(=O)Nc1ccccc1S(=O)(=O)N(C)C)C2 (configuration not stated) | 2.2 µg/kg
25 | C=CCOc1ccccc1NC(=O)NC1CC2CCC(C1)N2C (configuration not stated) | 2.6 µg/kg
26 | COC(=O)c1ccccc1NC(=O)NC1CC2CCC(C1)N2C (configuration not stated) | 2.1 µg/kg
27 | COc1ccccc1NC(=O)OC1CC2CCC(C1)N2C (configuration not stated) | 2.4 µg/kg
